Among the data in ChEMBL document CHEMBL1151304, “Preparation and cytotoxic effect of ceanothic acid derivatives” (J Nat Prod, 1998) are Survival, viability and IC50 values, retold here.

In brackets after ≈: the same amount, converted by molar mass.

The subject of data set [1] is OVCAR-3. Description: Cytotoxicity against human OVCAR-3 cells assessed as cell survival after 48 hrs by MTT assay relative to control. The data set is classed as functional. Also noted: concentration or dose not given beside the values. The essentials:
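OVCAR-3 (human ovarian adenocarcinoma) cells were kept in RPMI 1640 with 10% heat-inactivated FCS, streptomycin, penicillin and 2 mM glutamine at 37 °C under 5% CO₂. They were seeded at 2 × 10⁴ cells/well and grown 24 h. The medium was then swapped for one holding compound and 2% FCS for 48 h. MTT (5 mg/mL stock in PBS) went on for 4 h in serum-free medium, then SDS/DMF lysis overnight, and absorbance was read at 570 nm.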
On the technique in general: Tetrazolium assays rely on reduction of a dye to a coloured formazan, in cell work by metabolically active cells.

Data set [2] relates to HeLa. Description: Cytotoxicity against human HeLa cells assessed as cell survival after 48 hrs by MTT assay relative to control. The data set is classed as functional. Also noted: concentration or dose not given beside the values. The essentials: (§1)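 FS-5 foreskin fibroblasts and HeLa cervical carcinoma cells were grown in DMEM with 10% heat-inactivated FCS, antibiotics and glutamine at 37 °C under 5% CO₂. They were seeded at 2 × 10⁴ cells/well and held 24 h, then exposed for 48 h to compound in medium with 2% FCS. MTT (5 mg/mL stock in PBS) went on for 4 h, then SDS/DMF lysis overnight, and A570 was read.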

A short description of data set [3]: Cytotoxicity against human FS5 cells assessed as cell survival after 48 hrs by MTT assay relative to control. In kind it is cell-based. Also noted: concentration or dose not given beside the values. The conditions noted are these: read-out: Survival. The essentials: as §1
Data set [4] relates to OVCAR-3. Description: Cytotoxicity against human OVCAR-3 cells after 48 hrs by MTT assay. In kind it is functional, cell-based. The note with it: OVCAR-3, 48 h. The essentials:
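OVCAR-3 ovarian adenocarcinoma cells kept in RPMI 1640 with 10% heat-inactivated FCS, 100 µg/mL streptomycin, 100 IU/mL penicillin, 2 mM glutamine at 37 °C, 5% CO2. Plated at 2 × 10⁴ cells/well and cultured 24 h, then treated 48 h in 2% FCS medium. After washing, MTT incubation 4 h, overnight lysis in 20% SDS/50% DMF, absorbance at 570 nm.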

Data set [5] concerns HeLa. Nature of the data set: Cytotoxicity against human HeLa cells after 48 hrs by MTT assay. The data set is classed as functional, cell-based. The essentials:
(§2)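 FS-5 foreskin fibroblasts and HeLa cervical carcinoma cells grown in DMEM with 10% heat-inactivated FCS, penicillin, streptomycin, glutamine (37 °C, 5% CO2). Seeded at 2 × 10⁴ cells/well and left 24 h, then exposed 48 h to compounds in medium with 2% FCS. Washed, MTT added for 4 h at 37 °C, lysed overnight in SDS/DMF, A570 read.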

Data set [6] can be described thus: Cytotoxicity against human FS5 cells after 48 hrs by MTT assay. The data set is classed as cell-based. The note with it: FS5, 48 h. The essentials:
as §2

In data set [7] the test system is OVCAR-3. Nature of the data set: Cytotoxicity against human OVCAR-3 cells assessed as cell survival at 10 ug/ml after 48 hrs by MTT assay relative to control. The data set is classed as functional. The conditions noted are these: OVCAR-3, 48 h, read-out: Survival.
The subject of data set [8] is HeLa. Nature of the data set: Cytotoxicity against human HeLa cells assessed as cell survival at 10 ug/ml after 48 hrs by MTT assay relative to control. The data set is classed as functional. The conditions noted are these: read-out: Survival.
A short description of data set [9]: Cytotoxicity against human FS5 cells assessed as cell survival at 10 ug/ml after 48 hrs by MTT assay relative to control. The data set is classed as cell-based. The note with it: read-out: Survival.

In the case of `C=C(C)[C@@H]1CC[C@]2(C(=O)O)CC[C@]3(C)[C@H](CC[C@@H]4[C@@]5(C)CCC(C)(C)[C@@H]5CC[C@]43C)[C@@H]12`, the results for the Survival in the data set with OVCAR-3 [1] and in the data set on HeLa [2] were 55% and 48%, respectively. In data set [3], the viability at 48 h was 85%.
The like results for `C=C(C)[C@@H]1CC[C@]2(C(=O)O)CC[C@]3(C)[C@H](CC[C@@H]4[C@@]5(C)[C@@H](CO)[C@H](O)C(C)(C)[C@@H]5CC[C@]43C)[C@@H]12` were, in that order, 25%, 22% and 43%.
The like results for `C=C(C)[C@@H]1CC[C@]2(C(=O)O)CC[C@]3(C)[C@H](CC[C@@H]4[C@@]5(C)C(C(=O)O)=CC(C)(C)[C@@H]5CC[C@]43C)[C@@H]12` were, in that order, 51%, 50% and 87%.
On to `C=C(C)[C@@H]1CC[C@]2(C(=O)O)CC[C@]3(C)[C@H](CC[C@@H]4[C@@]5(C)C=CC(C)(C)[C@@H]5CC[C@]43C)[C@@H]12`, for which the results for the Survival with OVCAR-3 [1] and in the data set on HeLa [2] were 0% and 17%, respectively. For the same molecule, the viability at 48 h in data set [3] stood at 33%. The IC50 (usually the concentration at which inhibition is half-maximal) in the data set on OVCAR-3 [4] turned out to be 3.5 µg/mL (≈ 8.24 µM); in the data set on HeLa [5], 7.1 µg/mL (≈ 16.7 µM); in data set [6] it was 22.7 µg/mL (≈ 53.5 µM).
In the case of `C=C(C)[C@@H]1CC[C@]2(C(=O)O)CC[C@]3(C)[C@H](CC[C@@H]4[C@@]5(C)C[C@H](O)C(C)(C)[C@@H]5CC[C@]43C)[C@@H]12`, the Survival with OVCAR-3 [1] is given as 0%; in the data set with HeLa [2] it was 18%. In data set [3], the viability at 48 h came out at 67%. Also, the IC50 in the data set with OVCAR-3 [4] turned out to be 4.7 µg/mL (≈ 10.6 µM); in the data set on HeLa [5], 9.1 µg/mL (≈ 20.6 µM); in data set [6], 29.6 µg/mL (≈ 66.9 µM).
Turning to `C=C(C)[C@@H]1CC[C@]2(C(=O)O)CC[C@]3(C)[C@H](CC[C@@H]4[C@@]5(C)CC(=O)C(C)(C)[C@@H]5CC[C@]43C)[C@@H]12`, the Survival is recorded as 0% with OVCAR-3 [1] and 4% in the data set on HeLa [2]. Also, in data set [3], the viability at 48 h came to 16%. In addition, the values for the IC50 (with OVCAR-3 [4]; in the data set with HeLa [5]; in data set [6]) were 2.8 µg/mL (≈ 6.35 µM), 6.6 µg/mL (≈ 15 µM) and 11.3 µg/mL (≈ 25.6 µM), respectively.
With `C=C(C)[C@@H]1CC[C@]2(C(=O)O)CC[C@]3(C)[C@H](CC[C@@H]4[C@@]5(C)CC[C@H](O)C(C)(C)[C@@H]5CC[C@]43C)[C@@H]12` [BETULINIC ACID], the Survival with OVCAR-3 [1] is 0%; in the data set on HeLa [2], 25%. Further, the viability at 48 h in data set [3] worked out at 39%. The IC50 was 0.9 µg/mL (≈ 1.97 µM) in the data set on OVCAR-3 [4], 0.8 µg/mL (≈ 1.75 µM) with HeLa [5] and 20.7 µg/mL (≈ 45.3 µM) in [6].
`C=C(C)[C@@H]1CC[C@]2(C(=O)O)CC[C@]3(C)[C@H](CC[C@@H]4[C@@]5(C)[C@@H](C(=O)O)[C@H](O)C(C)(C)[C@@H]5CC[C@]43C)[C@@H]12` [CEANOTHIC ACID]: the values for the Survival in the data set on OVCAR-3 [1] and in the data set with HeLa [2] were 68% and 65%, respectively. In data set [3], the viability at 48 h came to 81%.
With `COc1cccc2c1C(=O)c1c(O)c3c(c(O)c1C2=O)C[C@@](O)(C(=O)CO)C[C@@H]3O[C@H]1C[C@H](N)[C@H](O)[C@H](C)O1` [DOXORUBICIN], the viability at 10 µg/mL was 21% in the data set on OVCAR-3 [7] and 19% in the data set on HeLa [8]. Moreover, the viability at 48 h, 10 ug/ml in data set [9] was determined as 56%.
